Experimental findings from ChEMBL document CHEMBL2203225, “Dehydrozingerone, a structural analogue of curcumin, induces cell-cycle arrest at the G2/M phase and accumulates intracellular ROS in HT-29 human colon cancer cells” (J Nat Prod, 2012) are described below.

The source made the active and inactive calls. The calls are words filed in the database; no cut-off is given here.

In data set [1] the test system is HT-29. The data set can be described thus: Cytotoxicity against human HT-29 cells assessed as dead cells at GI70 concentration after 72 hrs by WST-8 assay. In kind it is functional. A digest of the protocol:
(§1)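 HT-29 colon cancer cells grown in DMEM with 10% FBS, 2 mM glutamine, penicillin and streptomycin at 37 °C, 5% CO2. Cells exposed to compound or vehicle (0.1% DMSO) for 72 h. Live and dead cells were counted by ViaCount staining on a Guava EasyCyte Plus flow cytometer, and percent dead cells was calculated. Mean ± SD, n = 3.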
A general note: Tetrazolium dyes change colour on reduction, which living cells bring about.

The test system of data set [2] is HT-29. The data set is described as follows: Upregulation of p21 gene expression in human HT-29 cells at > 250 uM after 24 hrs by Western blotting. In kind it is functional, cell-based. A digest of the protocol: (§2)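 HT-29 cells treated 24 h or given 0.1% DMSO, then lysed in 50 mM Tris-HCl with 1% SDS and protease inhibitors. Blots were blocked in 5% skim milk/TBST for 1 h at RT and probed with primary antibody for 1 h at RT. Detection by ECL, with β-actin as loading control.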
In general terms: A western blot detects proteins with antibodies after separation by electrophoresis.

Data set [3] relates to HCT-116. The data set is described as follows: Cytotoxicity against human HCT116 cells assessed as growth inhibition after 72 hrs by WST-8 assay. In kind it is functional, cell-based.
In data set [4] the test system is HCT-15. The data set can be described thus: Cell cycle arrest in human HCT15 cells assessed as ROS-stimulated accumulation at G2/M phase after 24 hrs by propidium iodide based FACS flow cytometry in presence of N-acetyl-L-cysteine. In kind it is functional. On the technique in general: Flow cytometry measures light scatter and fluorescence of single cells or particles in a stream.

In data set [5] the test system is HT-29. The data set can be described thus: Upregulation of p21 gene expression in human HT-29 cells assessed as decrease in phosphorylated CDK1 at Thr161 at 500 uM after 24 hrs by Western blotting. In kind it is functional, cell-based. In a few lines: as §2
For data set [6], the system named is HT-29. The data set can be described thus: Cell cycle arrest in human HT-29 cells assessed as ROS-stimulated accumulation at G2/M phase at 62.5 to 250 uM after 24 hrs by propidium iodide based FACS flow cytometry.
Data set [7] relates to HT-29. The data set is described as follows: Cell cycle arrest in human HT-29 cells assessed as ROS-stimulated accumulation at G2/M phase at 125 to 500 uM after 24 hrs by propidium iodide based FACS flow cytometry in presence of N-acetyl-L-cysteine. In kind it is functional. In a few lines: (§3)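 HT-29 cells grown in DMEM with 10% FBS and 2 mM glutamine at 37 °C, 5% CO₂, treated 24 h, then permeabilized with 0.1% Triton X-100. Stained with 100 μg/mL propidium iodide and analysed for G1, S and G2/M fractions by FACSCalibur flow cytometry. Data are means ± SD, n = 3, versus 0.1% DMSO control.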

The subject of data set [8] is HCT-15. The data set can be described thus: Cytotoxicity against human HCT15 cells assessed as growth inhibition after 72 hrs by WST-8 assay. In kind it is functional, cell-based.
Data set [9] relates to HT-29. The data set is described as follows: Induction of ROS generation in human HT-29 cells at > 250 uM after 24 hrs by FACS flow cytometry. In kind it is functional, cell-based.
The test system of data set [10] is WI-38. The data set is described as follows: Cytotoxicity against human WI38 cells assessed as growth inhibition after 72 hrs by WST-8 assay. It counts as cell-based. Particulars: wi-38, 72 h.
For data set [11], the system named is HT-29. The data set can be described thus: Cell cycle arrest in human HT-29 cells assessed as accumulation at G2/M phase at > 250 uM after 24 hrs by propidium iodide based FACS flow cytometry relative to control. It counts as functional. In a few lines:
(§4)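 HT-29 cells exposed 24 h to 125, 250 or 500 μM, with 0.1% DMSO as vehicle control. Permeabilized with 0.1% Triton X-100, stained with 100 μg/mL PI and analysed by FACSCalibur for G1/S/G2/M percentages. Means ± SD, n = 3; significance tested against DMSO control.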

Data set [12] relates to HCT-15. The data set is described as follows: Cell cycle arrest in human HCT15 cells assessed as ROS-stimulated accumulation at G2/M phase after 24 hrs by propidium iodide based FACS flow cytometry in presence of alpha-tocopherol. In kind it is functional.
The test system of data set [13] is HCT-116. The data set is described as follows: Cell cycle arrest in human HCT116 cells assessed as ROS-stimulated accumulation at G2/M phase after 24 hrs by propidium iodide based FACS flow cytometry in presence of L-ascorbic acid. In kind it is functional.
Data set [14] concerns HT-29. The data set is described as follows: Cell cycle arrest in human HT-29 cells transfected with p21 siRNA assessed as accumulation at G2/M phase at 500 uM after 24 hrs by propidium iodide based FACS flow cytometry. In kind it is functional. A digest of the protocol: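 HT-29 cells transiently transfected for 24 h with 10 nM p21 or negative-control siRNA using Lipofectamine RNAiMAX, alongside 24 h exposure to 500 μM or 0.1% DMSO. Cells were PI-stained and cell-cycle phases quantified by flow cytometry. Means ± SD, n = 3, versus DMSO-treated control.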

In data set [15] the test system is HT-29. The data set can be described thus: Cell cycle arrest in human HT-29 cells assessed as ROS-stimulated increase in p21 at 250 to 500 uM after 24 hrs by Western blotting in presence of N-acetyl-L-cysteine. It counts as functional, cell-based.
In data set [16] the test system is HT-29. The data set can be described thus: Cell cycle arrest in human HT-29 cells assessed as accumulation at G2/M phase at 250 uM after 24 hrs by propidium iodide based FACS flow cytometry. In kind it is functional. A digest of the protocol:
as §4

Data set [17] relates to HT-29. The data set is described as follows: Cell cycle arrest in human HT-29 cells assessed as ROS-stimulated accumulation at G2/M phase after 24 hrs by propidium iodide based FACS flow cytometry in presence of PEG-penetreated catalase. In kind it is functional. A digest of the protocol: as §3
For data set [18], the system named is HT-29. The data set is described as follows: Cell cycle arrest in human HT-29 cells assessed as ROS-stimulated accumulation at G2/M phase after 24 hrs by propidium iodide based FACS flow cytometry in presence of alpha-tocopherol. In kind it is functional. In a few lines: as §3
The subject of data set [19] is HT-29. The data set is described as follows: Cell cycle arrest in human HT-29 cells assessed as ROS-stimulated accumulation at G2/M phase after 24 hrs by propidium iodide based FACS flow cytometry in presence of MnTBAP. In kind it is functional. In a few lines:
as §3

In data set [20] the test system is HT-29. The data set is described as follows: Upregulation of Cyclin B gene expression in human HT-29 cells at 125 to 500 uM after 24 hrs by Western blotting. It counts as functional, cell-based. A digest of the protocol: as §2
The subject of data set [21] is HT-29. The data set is described as follows: Cell cycle arrest in human HT-29 cells assessed as ROS-stimulated accumulation at G2/M phase after 24 hrs by propidium iodide based FACS flow cytometry in presence of L-ascorbic acid. It counts as functional. In a few lines:
as §3

The test system of data set [22] is HCT-15. The data set is described as follows: Cell cycle arrest in human HCT15 cells assessed as ROS-stimulated accumulation at G2/M phase after 24 hrs by propidium iodide based FACS flow cytometry in presence of L-ascorbic acid. In kind it is functional.
The test system of data set [23] is HCT-116. The data set is described as follows: Cell cycle arrest in human HCT116 cells assessed as ROS-stimulated accumulation at G2/M phase after 24 hrs by propidium iodide based FACS flow cytometry in presence of alpha-tocopherol. In kind it is functional.
The subject of data set [24] is HT-29. The data set is described as follows: Cell cycle arrest in human HT-29 cells assessed as ROS-stimulated accumulation at G2/M phase after 24 hrs by propidium iodide based FACS flow cytometry in presence of SOD. It counts as functional. In a few lines: as §3
The subject of data set [25] is HCT-116. The data set can be described thus: Cell cycle arrest in human HCT116 cells assessed as ROS-stimulated accumulation at G2/M phase after 24 hrs by propidium iodide based FACS flow cytometry in presence of N-acetyl-L-cysteine. It counts as functional.
Data set [26] has as its system HT-29. The data set is described as follows: Upregulation of CDK1 gene expression in human HT-29 cells at 125 to 500 uM after 24 hrs by Western blotting. It counts as functional, cell-based. In a few lines: as §2
Data set [27] has as its system WI-38. The data set can be described thus: Cell cycle arrest in human WI38 cells assessed as ROS-stimulated accumulation at G2/M phase at 250 uM after 24 hrs by propidium iodide based FACS flow cytometry in presence of N-acetyl-L-cysteine. The conditions noted are these: wi-38, 24 h.
Data set [28] relates to HT-29. The data set can be described thus: Cytotoxicity against human HT-29 cells assessed as dead cells at 1000 uM after 72 hrs by […]. In kind it is functional. In a few lines:
as §1

Data set [29] has as its system HT-29. The data set can be described thus: Cytotoxicity against human HT-29 cells assessed as growth inhibition after 72 hrs by WST-8 assay. It counts as functional. A digest of the protocol: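 Viability read by WST-8 (Cell Counting Kit-8) after 72 h incubation of HT-29 cells with compound. Cells cultured in DMEM with 10% FBS at 37 °C, 5% CO₂. Means ± SD, n = 3.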

Data set [30] deals with HT-29. The data set can be described thus: Cytotoxicity against human HT-29 cells assessed as dead cells at 500 uM after 72 hrs by […]. It counts as functional. In a few lines:
as §1

In data set [31] the test system is HT-29. The data set is described as follows: Cytotoxicity against human HT-29 cells assessed as dead cells at > 31.3 uM after 72 hrs by […]. In kind it is functional. A digest of the protocol: as §1

With `COc1cc(/C=C/C(C)=O)ccc1O` [DEHYDROZINGERONE], the Activity in [1] was 11%; in [10], “Toxic”; in data set [27] it was “Toxic”; in data set [28], 37%; in data set [30], 22%. The outcome in data set [2], in data set [5], in data set [6], in data set [9], in [12] and in [13] was Active. Besides, the result in [16], in data set [17], in data set [18], in [19], in data set [21] and in data set [22] was Active. The outcome in data set [23] and in data set [24] was Active. For the same molecule, the “growth inhibition (GI)” value in data set [3], in data set [8] and in data set [29] was “Active” each time. In addition, the outcome in data set [4], in data set [7], in data set [14], in data set [15], in data set [20] and in [25] was inactive. In addition, the result in data set [26] was inactive. For the same molecule, the “fold change (FC)” value in [11] was 2.
For the molecule `COc1cc(/C=C/C(=O)CC(=O)/C=C/c2ccc(O)c(OC)c2)ccc1O` [CURCUMIN], the Activity in data set [1] is 45%; in data set [31], 84%.
As for `COc1cccc(/C=C/C(C)=O)c1O`, the result in data set [6] and in [9] was Active. In data set [29], the “growth inhibition (GI)” value is “Active”.
Regarding `COc1ccc(/C=C/C(C)=O)cc1O`, the result in data set [6] and in data set [9] was Active. Moreover, the “growth inhibition (GI)” value in data set [29] was “Active”.
